Experimental findings from ChEMBL document CHEMBL1130267, “Regulation of retinoidal actions by diazepinylbenzoic acids. Retinoid synergists which activate the RXR-RAR heterodimers” (J Med Chem, 1997) are described below.

The IC50 is the midpoint of a concentration-inhibition curve. Broadly, the Ki is a measure of affinity in units of concentration, obtained from inhibition or displacement.

Assay [1] deals with HL-60. Nature of the assay: Concentration which reduces by half the percentage of differentiated HL-60 cells induced by 1 x 10e-9 M Am80. Conditions: Homo sapiens; call rule not given here. Format: functional, cell-based. In short, it runs like this:
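Antagonism in HL-60 cells cotreated with 1 × 10^-9 M Am80 for 4 days, with Am80 alone and test compound alone run in parallel. Cells were seeded at about 8 × 10⁴/mL in RPMI1640/5% FBS, and compounds came from 2 mM ethanol stocks (final ethanol <0.5%). NBT reduction (0.2% NBT, 200 ng/mL TPA, 20 min, 37 °C) was counted on ≥200 cells. IC50 is the concentration halving the % of differentiated cells. Run at least twice.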

The subject of assay [2] is HL-60. The assay can be described thus: Concentration of a compound which induces HL-60 cell differentiation to the extent of 50%; inactive below 1.0E-6M test compound. Format: functional, cell-based, Homo sapiens.
In assay [3] the target is T1, Retinoic acid receptor RXR-alpha (Homo sapiens, UniProt P19793).
T1 sequence (P19793 whole entry): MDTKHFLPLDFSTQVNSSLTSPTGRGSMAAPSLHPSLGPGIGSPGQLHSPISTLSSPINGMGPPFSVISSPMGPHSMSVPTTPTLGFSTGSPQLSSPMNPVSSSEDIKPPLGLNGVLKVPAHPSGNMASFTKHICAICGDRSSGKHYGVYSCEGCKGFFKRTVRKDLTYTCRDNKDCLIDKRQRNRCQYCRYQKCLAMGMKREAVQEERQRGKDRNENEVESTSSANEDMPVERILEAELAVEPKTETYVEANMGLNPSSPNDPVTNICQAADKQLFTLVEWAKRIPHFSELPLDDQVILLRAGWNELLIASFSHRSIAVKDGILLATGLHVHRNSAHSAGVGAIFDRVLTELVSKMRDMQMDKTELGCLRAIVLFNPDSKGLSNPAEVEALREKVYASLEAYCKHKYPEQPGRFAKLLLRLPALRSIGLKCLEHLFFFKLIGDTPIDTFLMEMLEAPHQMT
The assay can be described thus: Antagonistic activity towards retinoid X receptor-alpha. The format is functional.

In assay [4] the target is T2, Retinoic acid receptor alpha (Homo sapiens, UniProt P10276).
T2 sequence (P10276 whole entry): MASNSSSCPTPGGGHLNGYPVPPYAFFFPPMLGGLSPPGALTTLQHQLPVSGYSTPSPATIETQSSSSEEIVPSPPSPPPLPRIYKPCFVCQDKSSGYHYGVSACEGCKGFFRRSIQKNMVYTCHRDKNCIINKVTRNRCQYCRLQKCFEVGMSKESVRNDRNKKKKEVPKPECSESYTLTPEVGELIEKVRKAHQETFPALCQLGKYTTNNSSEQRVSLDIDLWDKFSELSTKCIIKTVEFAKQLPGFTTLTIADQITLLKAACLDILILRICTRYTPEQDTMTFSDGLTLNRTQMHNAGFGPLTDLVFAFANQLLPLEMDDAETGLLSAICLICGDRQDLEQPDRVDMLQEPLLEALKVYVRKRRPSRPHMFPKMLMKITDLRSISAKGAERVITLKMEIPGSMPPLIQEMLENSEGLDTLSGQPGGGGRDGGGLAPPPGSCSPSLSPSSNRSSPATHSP
Nature of the assay: Antagonistic activity towards retinoic acid receptor-alpha. The format is functional. In outline:
(§1)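 Competitive nitrocellulose filter binding to recombinant RARα ligand-binding domain fused to maltose-binding protein, using 8 nM [³H]Am80 as tracer. IC50 for displacement of specific binding was converted to Ki by Ki = IC50/(1 + [L]/Kd).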

Assay [5] addresses T3, Retinoic acid receptor gamma (Homo sapiens, UniProt P13631).
T3 sequence (P13631 whole entry): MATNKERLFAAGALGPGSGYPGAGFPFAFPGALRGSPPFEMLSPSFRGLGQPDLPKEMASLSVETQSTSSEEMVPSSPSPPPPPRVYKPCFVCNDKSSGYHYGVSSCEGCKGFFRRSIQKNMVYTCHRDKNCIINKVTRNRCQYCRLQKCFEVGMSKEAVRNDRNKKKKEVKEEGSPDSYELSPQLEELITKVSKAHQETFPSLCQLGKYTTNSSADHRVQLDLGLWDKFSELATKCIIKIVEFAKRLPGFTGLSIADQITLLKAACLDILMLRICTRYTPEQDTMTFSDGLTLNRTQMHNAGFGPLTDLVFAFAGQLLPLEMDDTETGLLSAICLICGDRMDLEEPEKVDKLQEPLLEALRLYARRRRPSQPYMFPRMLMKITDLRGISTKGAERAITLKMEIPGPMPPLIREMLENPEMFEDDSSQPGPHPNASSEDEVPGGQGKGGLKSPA
Nature of the assay: Antagonistic activity towards retinoic acid receptor-gamma. The format is functional. In outline:
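Recombinant RARγ in a nitrocellulose filter competitive binding assay with 4 nM [³H]-9-cis-retinoic acid (diluted with cold ligand to 8 Ci/mmol). Ki = IC50/(1 + [L]/Kd).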

Assay [6] has as its target T4, Retinoic acid receptor RXR-beta (Homo sapiens, UniProt P28702).
T4 sequence (P28702 whole entry): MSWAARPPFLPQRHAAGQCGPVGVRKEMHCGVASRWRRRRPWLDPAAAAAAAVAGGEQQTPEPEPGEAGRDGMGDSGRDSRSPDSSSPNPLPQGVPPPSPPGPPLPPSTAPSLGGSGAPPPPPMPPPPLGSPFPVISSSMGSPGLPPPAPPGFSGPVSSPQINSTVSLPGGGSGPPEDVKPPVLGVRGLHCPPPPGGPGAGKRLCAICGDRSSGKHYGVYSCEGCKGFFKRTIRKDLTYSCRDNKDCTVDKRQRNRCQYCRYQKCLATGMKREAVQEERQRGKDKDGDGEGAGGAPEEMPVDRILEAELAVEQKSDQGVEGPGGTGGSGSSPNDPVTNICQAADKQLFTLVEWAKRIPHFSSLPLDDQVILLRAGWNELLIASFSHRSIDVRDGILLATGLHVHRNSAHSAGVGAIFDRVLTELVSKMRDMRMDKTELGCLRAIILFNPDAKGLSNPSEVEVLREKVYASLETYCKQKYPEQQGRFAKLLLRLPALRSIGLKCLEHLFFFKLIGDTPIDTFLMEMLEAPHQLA
Nature of the assay: Antagonistic activity towards retinoid X receptor-beta. The format is functional.

Assay [7] deals with T5, Retinoic acid receptor beta (Homo sapiens, UniProt P10826).
T5 sequence (P10826 whole entry): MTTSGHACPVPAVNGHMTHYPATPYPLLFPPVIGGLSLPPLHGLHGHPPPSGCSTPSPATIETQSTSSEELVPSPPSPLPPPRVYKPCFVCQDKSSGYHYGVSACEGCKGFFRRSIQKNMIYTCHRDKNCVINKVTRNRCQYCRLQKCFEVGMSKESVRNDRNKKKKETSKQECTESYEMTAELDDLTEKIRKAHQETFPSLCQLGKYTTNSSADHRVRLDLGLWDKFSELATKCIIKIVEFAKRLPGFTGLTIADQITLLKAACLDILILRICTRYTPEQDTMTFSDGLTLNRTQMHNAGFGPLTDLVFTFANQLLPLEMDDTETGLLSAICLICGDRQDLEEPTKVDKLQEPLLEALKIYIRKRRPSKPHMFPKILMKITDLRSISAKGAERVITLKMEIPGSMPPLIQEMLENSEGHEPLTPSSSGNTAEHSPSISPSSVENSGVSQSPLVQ
Nature of the assay: Antagonistic activity towards retinoic acid receptor-beta. Format: functional. In short, it runs like this: (§2)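 Filter binding competition on the MBP-fused RARβ ligand-binding domain against 20 nM [³H]Am80. The IC50 for halving specific binding was converted to Ki via Ki = IC50/(1 + [L]/Kd).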

Assay [8] has as its target T6, Retinoic acid receptor RXR-gamma (Homo sapiens, UniProt P48443).
T6 sequence (P48443 whole entry): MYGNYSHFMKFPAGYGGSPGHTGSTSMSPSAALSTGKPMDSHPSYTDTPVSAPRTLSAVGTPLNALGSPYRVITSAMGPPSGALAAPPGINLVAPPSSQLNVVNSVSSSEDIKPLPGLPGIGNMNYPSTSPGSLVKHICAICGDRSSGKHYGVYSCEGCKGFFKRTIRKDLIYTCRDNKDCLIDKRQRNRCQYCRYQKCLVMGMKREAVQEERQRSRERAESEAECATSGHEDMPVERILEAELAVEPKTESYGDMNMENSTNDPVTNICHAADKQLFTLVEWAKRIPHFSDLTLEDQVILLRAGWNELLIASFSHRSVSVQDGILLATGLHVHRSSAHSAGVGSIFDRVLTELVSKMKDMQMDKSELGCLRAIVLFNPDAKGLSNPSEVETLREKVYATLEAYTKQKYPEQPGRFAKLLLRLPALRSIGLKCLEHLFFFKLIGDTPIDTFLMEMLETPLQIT
The assay can be described thus: Antagonistic activity towards retinoid X receptor-gamma. Format: functional.

Assay [9] addresses T6, Retinoic acid receptor RXR-gamma. Nature of the assay: Synergistic activity towards retinoid X receptor-gamma.
In assay [10] the target is T1, Retinoic acid receptor RXR-alpha. Nature of the assay: Synergistic activity towards retinoid X receptor-alpha.
The target of assay [11] is T4, Retinoic acid receptor RXR-beta. Nature of the assay: Synergistic activity towards retinoid X receptor-beta.
The target in assay [12] is T2, Retinoic acid receptor alpha. The assay can be described thus: Synergistic activity towards retinoic acid receptor-alpha. In short, it runs like this:
as §1

Assay [13] concerns the target T5, Retinoic acid receptor beta. Nature of the assay: Synergistic activity towards retinoic acid receptor-beta. In short, it runs like this:
as §2

Assay [14] relates to HL-60. Nature of the assay: Concentration which reduces by half the percentage of differentiated HL-60 cells; Inactive at 1 x 10e-6 M. Format: functional, cell-based, Homo sapiens.

Each structure is given as a SMILES string.

`CN1c2ccc(C(C)(C)C)cc2N=C(c2ccc(C(=O)O)cc2)c2ccccc21` came in with an IC50 in the assay on HL-60 [1] above 1000 nM.

As for `CN1c2ccccc2N=C(c2ccc(C(=O)O)cc2)c2cc(Br)ccc21`, the EC50 result in the assay on HL-60 [2] is “Not Active”.

Regarding `CN1c2cc3c(cc2N=C(c2ccc(C(=O)O)cc2)c2ccc4cc5ccccc5cc4c21)C(C)(C)CCC3(C)C`, the IC50 with HL-60 [1] turned out to be 320 nM.

On to `CN1c2cc3c(cc2N=C(c2ccc(C(=O)O)cc2)c2ccc4ccccc4c21)C(C)(C)CCC3(C)C`, for which the inhibition constant Ki in [3] came out at 3800 nM; in assay [4], 1300 nM; in assay [5] it was 490 nM; in [6] it was 1700 nM; in assay [7] it was 500 nM; in assay [8], 1500 nM. For the same compound, half-maximal inhibition with HL-60 [1] (IC50) required 36 nM.

For the compound `CC1(C)CCC(C)(C)c2cc3c(cc21)Oc1ccccc1N=C3c1ccc(C(=O)O)cc1`, the Ki in [9] amounted to 2100 nM; in assay [10], 3800 nM; in assay [11], 1200 nM; in assay [12], 980 nM; in assay [13] it was 320 nM.

For the compound `CC1c2ccccc2N=C(c2ccc(C(=O)O)cc2)c2cc3c(cc21)C(C)(C)CCC3(C)C` (centres undefined), the Ki in assay [12] amounted to 2000 nM.

Turning to `CN1c2cc3c(cc2N=C(c2ccc(C(=O)O)cc2)c2ccccc21)C(C)(C)CCC3(C)C`, the inhibitory constant (Ki) was 1400 nM in [4] and 220 nM in [7]. Besides, the IC50 in the assay with HL-60 [1] was found to be 150 nM.

`CCCN1c2cc3c(cc2N=C(c2ccc(C(=O)O)cc2)c2ccccc21)C(C)(C)CCC3(C)C` returned an IC50 with HL-60 [1] of 130 nM.

For the compound `CCCCCCCN1c2cc3c(cc2N=C(c2ccc(C(=O)O)cc2)c2ccccc21)C(C)(C)CCC3(C)C`, in the assay on HL-60 [1], it took 210 nM to reach half-maximal inhibition (IC50).

Regarding `CC1(C)CCC(C)(C)c2cc3c(cc21)NC(=O)CN=C3c1ccc(C(=O)O)cc1`, the EC50 entry in the assay on HL-60 [2] was “Not Active”.

`CN1c2ccccc2N=C(c2ccc(C(=O)O)cc2)c2cc(-c3ccccc3)ccc21`: the EC50 result in the assay on HL-60 [2] was “Not Active”.

For the compound `CN1c2ccccc2N=C(c2ccc(C(=O)O)cc2)c2cc3c(cc21)C(C)(C)CCC3(C)C`, the Ki in assay [9] came to 1000 nM; in assay [10] it was 1900 nM; in [11], 640 nM; in [13] it was 680 nM.

With `CN1c2cc3c(cc2N=C(c2ccc(C(=O)O)cc2)c2c1ccc1ccccc21)C(C)(C)CCC3(C)C`, inhibition in the assay on HL-60 [1] was half-maximal at 120 nM (IC50).

On to `CC1(C)CCC(C)(C)c2cc3c(cc21)Sc1ccccc1N=C3c1ccc(C(=O)O)cc1`, for which the Ki is 620 nM in assay [9]; 900 nM in [10]; 400 nM in assay [11]; 900 nM in assay [12]; 320 nM in assay [13].

With `CC(C)c1cc2c(cc1C(C)C)N(C)c1ccccc1C(c1ccc(C(=O)O)cc1)=N2`, the IC50 result in the assay with HL-60 [14] is on record as “Not Active”.

On to `CN1c2cc3c(cc2N=C(c2ccc(C(=O)O)cc2)c2c1c1ccccc1c1ccccc21)C(C)(C)CCC3(C)C`, for which the half-inhibitory concentration (IC50) with HL-60 [1] came out at 350 nM.

Turning to `CC1(C)CCC(C)(C)c2cc3c(cc21)Cc1ccccc1N=C3c1ccc(C(=O)O)cc1`, the Ki in assay [9] was 1000 nM; in [10], 1800 nM; in assay [11], 790 nM; in assay [12] it was 1600 nM; in assay [13] it was 810 nM.

For `CN1c2ccc(C34CC5CC(CC(C5)C3)C4)cc2N=C(c2ccc(C(=O)O)cc2)c2ccccc21`, the IC50 entry with HL-60 [14] was “Not Active”.

As to `CN1c2cc3c(cc2N=C(c2ccc(C(=O)O)cc2)c2cc4c(cc21)C(C)(C)CCC4(C)C)C(C)(C)CCC3(C)C`, the IC50 in the assay on HL-60 [1] came to 830 nM.

Turning to `CN1c2ccccc2N=C(c2ccc(C(=O)O)cc2)c2ccccc21`, in the assay with HL-60 [2], the EC50 result is listed as “Not Active”.

For the compound `CN1c2ccccc2N=C(c2ccc(C(=O)O)cc2)c2cc(C(C)(C)C)ccc21`, the EC50 result in the assay on HL-60 [2] was “Not Active”.
